Measured values as given in paper PMC6032914 (Clinical Pharmacology in Drug Development, 2018).
Like-named read-outs stand apart in the source and are kept apart here.

How the values were obtained:
[1] = cited from earlier work
[2] = system: phospho‐c‐Met and phospho‐Akt; conditions: NSCLC tumor lysates, alone or in combination; cited from earlier work
HGF = conditions: affinity of ficlatuzumab to HGF; cited from earlier work
[3] = Ficlatuzumab antidrug antibody; assay type: in vivo, human
Safety and tolerability = assay type: in vivo, human; conditions: every 2 weeks, plus gefitinib 250 mg/day
NSCLC xenografts = conditions: cited from earlier work
serum HGF = test: Serum HGF pharmacodynamic marker; assay type: in vivo, human; conditions: total serum HGF after ficlatuzumab administration
Summary of the method: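 Peripheral blood for serum total HGF was drawn before treatment and 3 h postinfusion on day 1, predose on days 2, 3, 8 and 22–28, predose and 2 h postinfusion on day 15 of cycle 1, and predose on cycle 3 day 1.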

[4] = Ficlatuzumab serum pharmacokinetics; assay type: in vivo, human
[5] = Gefitinib pharmacokinetics; assay type: in vivo; conditions: human, plasma, oral, Tmax (h), mean (SD), gefitinib 250 mg daily with ficlatuzumab 20 mg/kg
[6] = system: c‐Met‐positive advanced NSCLC; conditions: in combination with erlotinib; cited from earlier work
[7] = 15 patients receiving monotherapy 20 mg/kg
[8] = ficlatuzumab 10 mg/kg, Cycle 1, day 1, n = 3
[9] = ficlatuzumab 20 mg/kg, Cycle 1, day 1, n = 12
[10] = ficlatuzumab 20 mg/kg, Cycle 4, day 1, n = 6

For “Ficlatuzumab: humanized IgG1κ inhibitory monoclonal antibody that binds to HGF and prevents the ligand from activating the c‐Met receptor”, the TEAE fatigue [1, 7] is listed as 5 patients, the TEAE hypokalemia [1, 7] is listed as 4 patients and the TEAE nausea [1, 7] is listed as 4 patients. The TEAE peripheral edema [1, 7] was 8 patients, the TEAE vomiting [1, 7] was 5 patients and the “tolerability of the highest administered dose” value ([1]; ficlatuzumab 20 mg/kg) was “well tolerated without any dose‐limiting toxicities”. For the same compound, the “grade 3/4 TEAE hypokalemia” value ([1]; ficlatuzumab monotherapy) was 4 patients, the “recommended phase 2 dose (RP2D) of ficlatuzumab” value ([1]; intravenous every 2 weeks, with oral erlotinib 150 mg/day) was 20 mg/kg and the “phospho‐c‐Met and phospho‐Akt levels” value [2] was “decreased”. For the same compound, the Kd (HGF) was 3 pM, the “ADA result of postficlatuzumab samples” value ([3]; 41 samples from 14 patients) was “negative” and the immunogenicity ([3]; any patients during the observation period) was “not immunogenic”. For the same compound, the “recommended phase 2 dose (RP2D) of ficlatuzumab” value (Safety and tolerability) was 20 mg/kg, the tumor growth (NSCLC xenografts) was “inhibits tumor growth” and the “highest HGF level observed” value (serum HGF) was “≈ 14 ng/mL”. For the same compound, the “mean trough level of ficlatuzumab” value ([4]; beginning of cycle 4, 20 mg/kg cohort, n = 8) was 413.1 µg/mL, the “Ficlatuzumab drug exposure (Cmax and AUC0–last) versus dose” value ([4]; cycle 1, 10 and 20 mg/kg) was “approximately proportional to dose” and the “AUC0–last (mg·h/mL), mean (SD)” value [4, 8] was 39.2 (4.5) mg·h/mL. For the same compound, the “Cmax (μg/mL), mean (SD)” value [4, 8] was 229 (8.9) μg/mL, the “t1/2 (Days), mean (SD)” value [4, 8] was 15.2 (4.7) Days and the “AUC0–last (mg·h/mL), mean (SD)” value [4, 9] was 81.3 (16.5) mg·h/mL. For the same compound, the “Cmax (μg/mL), mean (SD)” value [4, 9] was 544 (141) μg/mL, the “t1/2 (Days), mean (SD)” value [4, 9] was 11.3 (3.2) Days and the “AUC0–last (mg·h/mL), mean (SD)” value [4, 10] was 212 (47.3) mg·h/mL. The “Cmax (μg/mL), mean (SD)” value [4, 10] was 1070 (220) μg/mL and the “mean half‐life” value ([4]; first dose in cycle 1, dose not stated) was “approximately 15 days”.

`COc1cc2ncnc(Nc3ccc(F)c(Cl)c3)c2cc1OCCCN1CCOCC1` [Gefitinib, gefitinib] gave a Tmax ([5]; Cycle 1, day 1, n = 12) of 5.4 h and a Tmax ([5]; Cycle 4, day 1, n = 6) of 9.9 h.

In the case of “onartuzumab: c‐Met‐targeted monovalent monoclonal antibody, tested in combination with erlotinib”, the “outcome of the phase 3 study” value [6] is given as “lack of efficacy”.
